Assays:
NCI-H661 [1] = assay: Induction of apoptosis in human NCI-H661 cells assessed as early apoptotic cells at 20 uM after 24 hrs by Annexin V/FITC-staining based FACS analysis (reference value: 5%); assay type: functional
NCI-H661 [2] = assay: Induction of apoptosis in human NCI-H661 cells assessed as viable cells at 20 uM after 24 hrs by Annexin V/FITC-staining based FACS analysis (reference value: 86.9%); assay type: functional; details: NCI-H661, 24 h, read-out: Activity
[3] = biological target: Tyrosine-protein phosphatase non-receptor type 11 (Homo sapiens, UniProt Q06124, E76K); assay: Inhibition of recombinant full length human GST-tagged SHP2 E76K mutant using phospho-peptide as substrate pre-incubated for 30 mins before substrate addition and measured after 30 mins
Sequence of Tyrosine-protein phosphatase non-receptor type 11 (Homo sapiens, UniProt Q06124, E76K) (Q06124 as listed by the source E76K): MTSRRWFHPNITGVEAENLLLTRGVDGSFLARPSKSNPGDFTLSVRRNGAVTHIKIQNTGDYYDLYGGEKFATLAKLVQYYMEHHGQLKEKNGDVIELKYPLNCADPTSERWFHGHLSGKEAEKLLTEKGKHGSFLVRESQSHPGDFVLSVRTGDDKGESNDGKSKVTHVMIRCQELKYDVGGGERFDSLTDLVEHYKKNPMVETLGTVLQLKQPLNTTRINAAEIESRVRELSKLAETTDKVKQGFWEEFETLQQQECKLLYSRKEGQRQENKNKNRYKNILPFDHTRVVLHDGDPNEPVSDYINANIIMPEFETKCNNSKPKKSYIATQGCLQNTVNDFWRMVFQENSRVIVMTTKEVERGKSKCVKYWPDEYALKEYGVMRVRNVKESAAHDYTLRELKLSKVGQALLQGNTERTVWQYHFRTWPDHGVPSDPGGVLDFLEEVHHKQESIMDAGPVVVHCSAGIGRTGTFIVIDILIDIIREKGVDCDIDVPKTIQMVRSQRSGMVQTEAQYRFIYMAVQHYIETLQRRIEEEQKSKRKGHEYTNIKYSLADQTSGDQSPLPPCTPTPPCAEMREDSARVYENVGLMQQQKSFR

[4] = biological target: T1, Tyrosine-protein phosphatase non-receptor type 11 (Homo sapiens, UniProt Q06124); assay: Inhibition of wild type recombinant human SHP2 using H-Glu-Phe-pTyr-Ala-Glu-Val-Gly-Arg-Ser-Pro-Pro-Asp-Pro-Ala-Lys as substrate preincubated for 30 mins followed by substrate addition and measured after 30 mins by Malachite Green-reagent based assay
T1 sequence (Q06124 whole entry): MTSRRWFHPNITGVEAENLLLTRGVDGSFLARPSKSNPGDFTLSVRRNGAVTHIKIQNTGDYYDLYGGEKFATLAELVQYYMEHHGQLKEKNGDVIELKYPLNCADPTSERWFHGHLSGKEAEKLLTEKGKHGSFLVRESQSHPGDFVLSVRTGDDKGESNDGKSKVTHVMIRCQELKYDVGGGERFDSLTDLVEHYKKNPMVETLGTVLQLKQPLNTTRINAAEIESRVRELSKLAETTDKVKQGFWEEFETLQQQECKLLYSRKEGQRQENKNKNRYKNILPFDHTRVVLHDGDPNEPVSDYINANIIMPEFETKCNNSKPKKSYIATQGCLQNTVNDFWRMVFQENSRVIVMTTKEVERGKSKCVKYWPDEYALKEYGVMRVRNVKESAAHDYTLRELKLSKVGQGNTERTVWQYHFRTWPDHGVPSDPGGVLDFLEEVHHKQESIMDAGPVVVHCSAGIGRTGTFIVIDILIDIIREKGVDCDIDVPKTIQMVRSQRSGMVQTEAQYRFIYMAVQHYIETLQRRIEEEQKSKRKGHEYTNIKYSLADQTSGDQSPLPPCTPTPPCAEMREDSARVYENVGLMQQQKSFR
Procedure, shortened: (§1)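 Full-length SHP2 or SHP1 (0.1 µg) preincubated with compound 30 min at room temperature in 25 mM Tris-HCl pH 7.4, 50 mM NaCl, 5 mM DTT, 2.5 mM EDTA. Phospho-peptide substrate added to 50 µM final; 30 min at 30 °C. Released phosphate read by Malachite Green at OD620. IC50 from six concentrations; three experiments.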

NCI-H661 [5] = assay: Induction of apoptosis in human NCI-H661 cells assessed as late apoptotic cells at 20 uM after 24 hrs by Annexin V/FITC-staining based FACS analysis (reference value: 3.5%); assay type: functional
NCI-H661 [6] = assay: Induction of apoptosis in human NCI-H661 cells assessed as early apoptotic cells at 10 uM after 24 hrs by Annexin V/FITC-staining based FACS analysis (reference value: 5%); assay type: functional
NCI-H661 [7] = assay: Induction of apoptosis in human NCI-H661 cells assessed as viable cells at 10 uM after 24 hrs by Annexin V/FITC-staining based FACS analysis (reference value: 86.9%); assay type: functional; details: NCI-H661, 24 h, read-out: Activity
[8] = biological target: T1, Tyrosine-protein phosphatase non-receptor type 11; assay: Inhibition of recombinant full length human GST-tagged SHP2 PTP domain using phospho-peptide as substrate pre-incubated for 30 mins before substrate addition and measured after 30 mins
MEF = assay: Growth inhibition of PTPN11-depleted MEF at 6 uM after 24 to 72 hrs by cell proliferation-based assay; details: mouse
Procedure, shortened: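 Ptpn11 fl/fl and Ptpn11 +/+ MEFs, both Ade-Cre+, infected with adeno-Cre, then given 6 µM compound or DMSO. Growth measured at 24, 48 and 72 h by One Solution proliferation assay. SHP2 loss confirmed by immunoblot. Triplicates from one of three experiments.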

NCI-H661 [9] = assay: Induction of apoptosis in human NCI-H661 cells assessed as necrotic cells at 20 uM after 24 hrs by Annexin V/FITC-staining based FACS analysis (reference value: 4.6%); assay type: functional
NCI-H661 [10] = assay: Induction of apoptosis in human NCI-H661 cells assessed as late apoptotic cells at 10 uM after 24 hrs by Annexin V/FITC-staining based FACS analysis (reference value: 3.5%); assay type: functional
NCI-H661 [11] = assay: Induction of apoptosis in human NCI-H661 cells assessed as necrotic cells at 10 uM after 24 hrs by Annexin V/FITC-staining based FACS analysis (reference value: 4.6%); assay type: functional
[12] = biological target: T1, Tyrosine-protein phosphatase non-receptor type 11; assay: Binding affinity to full length wild type His-tagged SHP2 (unknown origin) by MST assay
Procedure, shortened: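 His-tagged SHP2 (200 nM) in 50 mM Tris-HCl pH 8.0, 10 mM NaCl, 0.005% Tween 20, labelled with red-tris-NTA dye. Mixed 1:1 with a 15-step 2-fold dilution series from 600 µM made in PBS/0.005% Tween 20. MST run at 50% power with red filter; one-site fit gives Kd. Mean ± SD of three experiments.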

[13] = biological target: Tyrosine-protein phosphatase non-receptor type 6 (Homo sapiens, UniProt P29350); assay: Inhibition of wild type recombinant human SHP1 using H-Glu-Phe-pTyr-Ala-Glu-Val-Gly-Arg-Ser-Pro-Pro-Asp-Pro-Ala-Lys as substrate preincubated for 30 mins followed by substrate addition and measured after 30 mins by Malachite Green-reagent based assay; procedure, shortened: as §1
Sequence of Tyrosine-protein phosphatase non-receptor type 6 (P29350 whole entry): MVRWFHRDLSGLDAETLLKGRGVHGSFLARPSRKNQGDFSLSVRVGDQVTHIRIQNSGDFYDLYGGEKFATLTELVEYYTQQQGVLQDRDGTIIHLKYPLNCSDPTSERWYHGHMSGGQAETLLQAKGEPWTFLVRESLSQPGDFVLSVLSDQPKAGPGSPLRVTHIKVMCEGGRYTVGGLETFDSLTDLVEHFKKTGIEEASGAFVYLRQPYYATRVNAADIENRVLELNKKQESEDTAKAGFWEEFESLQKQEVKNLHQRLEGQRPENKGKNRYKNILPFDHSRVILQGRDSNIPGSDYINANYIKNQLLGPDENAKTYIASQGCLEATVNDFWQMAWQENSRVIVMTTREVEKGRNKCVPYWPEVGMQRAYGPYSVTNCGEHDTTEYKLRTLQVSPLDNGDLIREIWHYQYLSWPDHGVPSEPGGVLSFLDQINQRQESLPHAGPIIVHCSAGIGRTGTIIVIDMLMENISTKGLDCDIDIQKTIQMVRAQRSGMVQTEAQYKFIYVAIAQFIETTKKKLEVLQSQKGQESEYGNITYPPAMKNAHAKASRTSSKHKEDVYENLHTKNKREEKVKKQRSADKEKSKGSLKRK

CCOc1cc(O)c(C(=O)/C=C/c2ccc(Cl)cc2Cl)cc1CN1CCC=C(n2c(=O)[nH]c3ccccc32)C1
Activity (NCI-H661 [1]): 12.6%
viability at 20 µM (NCI-H661 [2]): 57.6%
IC50 [3]: 7.67 µM
IC50 [4]: 9.8 µM
Activity (NCI-H661 [5]): 21%
Activity (NCI-H661 [6]): 9.7%
viability at 10 µM (NCI-H661 [7]): 76.8%
IC50 [8]: 20.9 µM
Activity (MEF): Non-Toxic
Activity (NCI-H661 [9]): 8.9%
Activity (NCI-H661 [10]): 7.3%
Activity (NCI-H661 [11]): 6.2%
Kd [12]: 69 µM
IC50 [13]: 72.7 µM

Reference: ChEMBL document CHEMBL4422612, “Small Molecule Inhibitor that Stabilizes the Autoinhibited Conformation of the Oncogenic Tyrosine Phosphatase SHP2” (J Med Chem, 2019)
